In brackets after ≈: the same amount, converted by molar mass. Activity calls are given as the source filed them. No cut-off for these calls is given here.
How the values were obtained:
Pseudomonas aeruginosa [1] = test: Antimicrobial activity against Pseudomonas aeruginosa ATCC 15499 assessed as diameter of inhibition zone at 80 uM after 24 hrs by Kirby -Baur disc diffusion method; type: functional; conditions: ATCC 15499, 24 h, read-out: DIZ
Summary of the method: (§1)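 Kirby-Bauer disc diffusion was used. Acetone stocks (160 µM) were serially doubled down to 80, 40 and 20 µM. 4 µL of each went onto 5 mm sterile paper discs, which were dried 30 min at 50 °C. Inoculum was 1.5 × 10⁸ CFU/mL diluted to 3 × 10² CFU/mL, and 50 µL was spread on Mueller-Hinton agar. After 24 h at 37 °C the inhibition-zone diameter was measured. Ciprofloxacin served as positive control.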

Curvularia lunata [2] = test: Antifungal activity against Curvularia lunata MTCC 581 assessed as zone of inhibition at 80 uM after 48 hrs by disc diffusion method; type: functional; conditions: MTCC 581, 48 h, read-out: IZ
Summary of the method: (§2)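 Spores from 4-day potato dextrose agar cultures, suspended in sterile water at 1.5 × 10⁵ CFU/mL. 0.2 mL was spread on potato dextrose agar. 5 mm filter-paper discs soaked with test compound were laid on the lawn. Incubation was 48 h at 28 °C, then the inhibition zone was measured in mm. Fluconazole was the positive control and acetone the negative control.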

Aspergillus flavus [3] = test: Antifungal activity against Aspergillus flavus MTCC 1021 after 48 hrs; type: functional; conditions: MTCC 1021, 48 h
Trichoderma viride [4] = test: Antifungal activity against Trichoderma viride MTCC 1107 assessed as zone of inhibition at 20 uM after 48 hrs by disc diffusion method; type: functional; conditions: MTCC 1107, 48 h, read-out: IZ; summary of the method: as §2
Escherichia coli [5] = test: Antimicrobial activity against Escherichia coli ATCC 35218 assessed as diameter of inhibition zone at 40 uM after 24 hrs by Kirby -Baur disc diffusion method; type: functional; conditions: ATCC 35218, 24 h, read-out: DIZ; summary of the method: as §1
Trichoderma viride [6] = test: Antifungal activity against Trichoderma viride MTCC 1107 assessed as zone of inhibition at 40 uM after 48 hrs by disc diffusion method; type: functional; conditions: MTCC 1107, 48 h, read-out: IZ; summary of the method: as §2
Staphylococcus aureus [7] = test: Antimicrobial activity against Staphylococcus aureus ATCC 11632 assessed as diameter of inhibition zone at 40 uM after 24 hrs by Kirby -Baur disc diffusion method; type: functional; conditions: ATCC 11632, 24 h, read-out: DIZ; summary of the method: as §1
Curvularia lunata [8] = test: Antifungal activity against Curvularia lunata MTCC 581 after 48 hrs; type: functional; conditions: MTCC 581, 48 h
Pseudomonas aeruginosa [9] = test: Antimicrobial activity against Pseudomonas aeruginosa ATCC 15499 assessed as diameter of inhibition zone at 40 uM after 24 hrs by Kirby -Baur disc diffusion method; type: functional; conditions: ATCC 15499, 24 h, read-out: DIZ; summary of the method: as §1
Staphylococcus aureus [10] = test: Antimicrobial activity against Staphylococcus aureus ATCC 11632 assessed as diameter of inhibition zone at 20 uM after 24 hrs by Kirby -Baur disc diffusion method; type: functional; conditions: ATCC 11632, 24 h, read-out: DIZ; summary of the method: as §1
Salmonella typhi [11] = test: Antimicrobial activity against Salmonella typhi ATCC 23564 assessed as diameter of inhibition zone at 20 uM after 24 hrs by Kirby -Baur disc diffusion method; type: functional, Salmonella enterica subsp. enterica serovar Typhi; conditions: Salmonella enterica, ATCC 23564, 24 h; read-out: DIZ
Bacillus cereus [12] = test: Antimicrobial activity against Bacillus cereus MTCC 7350 assessed as diameter of inhibition zone at 80 uM after 24 hrs by Kirby -Baur disc diffusion method; type: functional; conditions: MTCC 7350, 24 h, read-out: DIZ; summary of the method: as §1
Aspergillus flavus [13] = test: Antifungal activity against Aspergillus flavus MTCC 1021 assessed as zone of inhibition at 40 uM after 48 hrs by disc diffusion method; type: functional; summary of the method: as §2
Salmonella typhi [14] = test: Antimicrobial activity against Salmonella typhi ATCC 23564 assessed as diameter of inhibition zone at 80 uM after 24 hrs by Kirby -Baur disc diffusion method; type: functional, Salmonella enterica subsp. enterica serovar Typhi; conditions: Salmonella enterica, ATCC 23564, 24 h; read-out: DIZ
HeLa = test: Cytotoxicity against human HeLa cells after 24 hrs by MTT assay; type: functional, cell-based
Summary of the method: (§3)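 The MTT assay seeded 5 × 10⁴ cells per well and grew them 24 h in RPMI 1640 with compound at 2.5–200 µM. Medium without cells was the blank and adriamycin the positive control. MTT was added for 4 h at 37 °C, formazan was solubilised, and absorbance was read at 570 nm. IC50 is the concentration that cuts viability 50% against untreated cells.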

HCT-116 = test: Cytotoxicity against human HCT116 cells after 24 hrs by MTT assay; type: functional, cell-based; summary of the method: as §3
Pseudomonas aeruginosa [15] = test: Antimicrobial activity against Pseudomonas aeruginosa ATCC 15499 after 24 hrs by broth micro serial dilution method; type: functional; conditions: ATCC 15499, 24 h
Summary of the method: (§4)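 This was broth microdilution in autoclaved Mueller-Hinton broth. 150 µL of compound per well was serially diluted […], and 50 µL of test organism was added. Plates were incubated 24 h at 37 °C and optical density was read.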

Trichoderma viride [16] = test: Antifungal activity against Trichoderma viride MTCC 1107 after 48 hrs; type: functional; conditions: MTCC 1107, 48 h
Aspergillus niger [17] = test: Antifungal activity against Aspergillus niger MTCC 1108 assessed as zone of inhibition at 40 uM after 48 hrs by disc diffusion method; type: functional; summary of the method: as §2
Aspergillus niger [18] = test: Antifungal activity against Aspergillus niger MTCC 1108 assessed as zone of inhibition at 20 uM after 48 hrs by disc diffusion method; type: functional; summary of the method: as §2
Curvularia lunata [19] = test: Antifungal activity against Curvularia lunata MTCC 581 assessed as zone of inhibition at 20 uM after 48 hrs by disc diffusion method; type: functional; conditions: MTCC 581, 48 h, read-out: IZ; summary of the method: as §2
QG-56 = test: Cytotoxicity against human QG56 cells after 24 hrs by MTT assay; type: functional, cell-based; summary of the method: as §3
Bacillus cereus [20] = test: Antimicrobial activity against Bacillus cereus MTCC 7350 assessed as diameter of inhibition zone at 40 uM after 24 hrs by Kirby -Baur disc diffusion method; type: functional; conditions: MTCC 7350, 24 h, read-out: DIZ; summary of the method: as §1
Mus musculus = test: Antiinflammatory activity in mouse assessed as inhibition of carrageenan-induced increase in paw volume at 200 mg/kg administered 1 hr prior to carrageenan challenge measured after 3 hrs relative to control; type: functional
Summary of the method: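 Mice were fasted 2 h and placed in groups of five. Controls received saline i.p. Phenylbutazone was given at 100 mg/kg i.p., curcumin at 200 mg/kg i.p., and derivatives at 200 mg/kg. After 1 h, 0.1 mL of 1% carrageenan in saline was injected subplantar into the right hind paw. Paw volume was followed by plethysmometer for 3 h, and % inhibition was calculated as (Vc − Vt)/Vc × 100.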

HepG2 = test: Cytotoxicity against human HepG2 cells after 24 hrs by MTT assay; type: functional, cell-based; summary of the method: as §3
Pseudomonas aeruginosa [21] = test: Antimicrobial activity against Pseudomonas aeruginosa ATCC 15499 assessed as diameter of inhibition zone at 20 uM after 24 hrs by Kirby -Baur disc diffusion method; type: functional; conditions: ATCC 15499, 24 h, read-out: DIZ; summary of the method: as §1
Staphylococcus aureus [22] = test: Antimicrobial activity against Staphylococcus aureus ATCC 11632 after 24 hrs by broth micro serial dilution method; type: functional; conditions: ATCC 11632, 24 h; summary of the method: as §4
Salmonella typhi [23] = test: Antimicrobial activity against Salmonella typhi ATCC 23564 assessed as diameter of inhibition zone at 40 uM after 24 hrs by Kirby -Baur disc diffusion method; type: functional, Salmonella enterica subsp. enterica serovar Typhi; conditions: Salmonella enterica, ATCC 23564, 24 h; read-out: DIZ
Aspergillus flavus [24] = test: Antifungal activity against Aspergillus flavus MTCC 1021 assessed as zone of inhibition at 80 uM after 48 hrs by disc diffusion method; type: functional; conditions: MTCC 1021, 48 h, read-out: IZ; summary of the method: as §2
Aspergillus niger [25] = test: Antifungal activity against Aspergillus niger MTCC 1108 assessed as zone of inhibition at 80 uM after 48 hrs by disc diffusion method; type: functional; conditions: MTCC 1108, 48 h, read-out: IZ; summary of the method: as §2
Curvularia lunata [26] = test: Antifungal activity against Curvularia lunata MTCC 581 assessed as zone of inhibition at 40 uM after 48 hrs by disc diffusion method; type: functional; conditions: MTCC 581, 48 h, read-out: IZ; summary of the method: as §2
Aspergillus niger [27] = test: Antifungal activity against Aspergillus niger MTCC 1108 after 48 hrs; type: functional; conditions: MTCC 1108, 48 h
Escherichia coli [28] = test: Antimicrobial activity against Escherichia coli ATCC 35218 after 24 hrs by broth micro serial dilution method; type: functional; conditions: ATCC 35218, 24 h; summary of the method: as §4
Bacillus cereus [29] = test: Antimicrobial activity against Bacillus cereus MTCC 7350 assessed as diameter of inhibition zone at 20 uM after 24 hrs by Kirby -Baur disc diffusion method; type: functional; conditions: MTCC 7350, 24 h, read-out: DIZ; summary of the method: as §1
Escherichia coli [30] = test: Antimicrobial activity against Escherichia coli ATCC 35218 assessed as diameter of inhibition zone at 20 uM after 24 hrs by Kirby -Baur disc diffusion method; type: functional; conditions: ATCC 35218, 24 h, read-out: DIZ; summary of the method: as §1
Salmonella typhi [31] = test: Antimicrobial activity against Salmonella typhi ATCC 23564 after 24 hrs by broth micro serial dilution method; type: functional, Salmonella enterica subsp. enterica serovar Typhi; conditions: Salmonella enterica, ATCC 23564, 24 h
Aspergillus flavus [32] = test: Antifungal activity against Aspergillus flavus MTCC 1021 assessed as zone of inhibition at 20 uM after 48 hrs by disc diffusion method; type: functional; summary of the method: as §2
Escherichia coli [33] = test: Antimicrobial activity against Escherichia coli ATCC 35218 assessed as diameter of inhibition zone at 80 uM after 24 hrs by Kirby -Baur disc diffusion method; type: functional; conditions: ATCC 35218, 24 h, read-out: DIZ; summary of the method: as §1
Trichoderma viride [34] = test: Antifungal activity against Trichoderma viride MTCC 1107 assessed as zone of inhibition at 80 uM after 48 hrs by disc diffusion method; type: functional; conditions: MTCC 1107, 48 h, read-out: IZ; summary of the method: as §2
Bacillus cereus [35] = test: Antimicrobial activity against Bacillus cereus MTCC 7350 after 24 hrs by broth micro serial dilution method; type: functional; conditions: MTCC 7350, 24 h; summary of the method: as §4
Staphylococcus aureus [36] = test: Antimicrobial activity against Staphylococcus aureus ATCC 11632 assessed as diameter of inhibition zone at 80 uM after 24 hrs by Kirby -Baur disc diffusion method; type: functional; conditions: ATCC 11632, 24 h, read-out: DIZ; summary of the method: as §1

COc1cc(/C=C/C(CC(/C=C/c2ccc(O)c(OC)c2)=N/c2ccc(S(=O)(=O)Nc3cc(C)on3)cc2)=N\c2ccc(S(=O)(=O)Nc3cc(C)on3)cc2)ccc1O
zone of inhibition at 80 µM (Pseudomonas aeruginosa [1]): 26 mm | zone of inhibition at 80 µM (Curvularia lunata [2]): 11 mm | MIC (Aspergillus flavus [3]): > 80 µM | zone of inhibition at 20 µM (Trichoderma viride [4]): 9 mm | zone of inhibition at 40 µM (Escherichia coli [5]): 21 mm | zone of inhibition at 40 µM (Trichoderma viride [6]): 11 mm | zone of inhibition at 40 µM (Staphylococcus aureus [7]): 21 mm | MIC (Curvularia lunata [8]): 40 µM (≈ 33.6 µg/mL) | zone of inhibition at 40 µM (Pseudomonas aeruginosa [9]): 21 mm | zone of inhibition at 20 µM (Staphylococcus aureus [10]): 17 mm | zone of inhibition at 20 µM (Salmonella typhi [11]): 18 mm | zone of inhibition at 80 µM (Bacillus cereus [12]): 21 mm | inhibition zone (IZ) (Aspergillus flavus [13]): inactive | zone of inhibition at 80 µM (Salmonella typhi [14]): 29 mm | IC50 (HeLa): 100 µM | IC50 (HCT-116): 100 µM | MIC (Pseudomonas aeruginosa [15]): 40 µM (≈ 33.6 µg/mL) | MIC (Trichoderma viride [16]): 40 µM (≈ 33.6 µg/mL) | inhibition zone (IZ) (Aspergillus niger [17]): inactive | inhibition zone (IZ) (Aspergillus niger [18]): inactive | zone of inhibition at 20 µM (Curvularia lunata [19]): 9 mm | IC50 (QG-56): 100 µM | zone of inhibition at 40 µM (Bacillus cereus [20]): 16 mm | inhibition in vivo at 200 mg/kg (Mus musculus): 8% | IC50 (HepG2): 100 µM | zone of inhibition at 20 µM (Pseudomonas aeruginosa [21]): 16 mm | MIC (Staphylococcus aureus [22]): 40 µM (≈ 33.6 µg/mL) | zone of inhibition at 40 µM (Salmonella typhi [23]): 26 mm | zone of inhibition at 80 µM (Aspergillus flavus [24]): 9 mm | zone of inhibition at 80 µM (Aspergillus niger [25]): 10 mm | zone of inhibition at 40 µM (Curvularia lunata [26]): 10 mm | MIC (Aspergillus niger [27]): > 80 µM | MIC (Escherichia coli [28]): 20 µM (≈ 16.8 µg/mL) | zone of inhibition at 20 µM (Bacillus cereus [29]): 11 mm | zone of inhibition at 20 µM (Escherichia coli [30]): 18 mm | MIC (Salmonella typhi [31]): 40 µM (≈ 33.6 µg/mL) | inhibition zone (IZ) (Aspergillus flavus [32]): inactive | zone of inhibition at 80 µM (Escherichia coli [33]): 23 mm | zone of inhibition at 80 µM (Trichoderma viride [34]): 13 mm | MIC (Bacillus cereus [35]): 40 µM (≈ 33.6 µg/mL) | zone of inhibition at 80 µM (Staphylococcus aureus [36]): 24 mm

Source: ChEMBL document CHEMBL2384906, “Biological activity, design, synthesis and structure activity relationship of some novel derivatives of curcumin containing sulfonamides” (Eur J Med Chem, 2013)
